Experimental data reported in ChEMBL document CHEMBL1921722, “In vitro and in vivo evaluation of select kahalalide F analogs with antitumor and antifungal activities” (Bioorg Med Chem, 2011).

Columns and labels:
Type in all cases: functional
[1] = tested on: NCI-H460; assay: Cytotoxicity against human NCI-H460 cells assessed as cell growth at 8 uM by sulforhodamine B assay relative to control; details: read-out: Activity
[2] = tested on: TK-10; assay: Cytotoxicity against human TK10 cells assessed as cell growth at 80 uM by sulforhodamine B assay relative to control; details: read-out: Activity
[3] = tested on: Malme-3M; assay: Cytotoxicity against human MALME-3M cells assessed as cell growth at 8 uM by sulforhodamine B assay relative to control; details: read-out: Activity
[4] = tested on: UACC-257; assay: Cytotoxicity against human UACC257 cells assessed as cell growth at 8 uM by sulforhodamine B assay relative to control; details: read-out: Activity
[5] = tested on: SNB-75; assay: Cytotoxicity against human SNB75 cells assessed as cell growth at 8 nM by sulforhodamine B assay relative to control; details: read-out: Activity
[6] = tested on: NCI-H522; assay: Cytotoxicity against human NCI-H522 cells assessed as cell growth at 8 uM by sulforhodamine B assay relative to control; details: read-out: Activity
[7] = tested on: HL-60(TB); assay: Cytotoxicity against human HL-60(TB) cells assessed as cell growth at 800 nM by sulforhodamine B assay relative to control; details: read-out: Activity
[8] = tested on: MOLT-4; assay: Cytotoxicity against human MOLT4 cells assessed as cell growth at 8 uM by sulforhodamine B assay relative to control; details: read-out: Activity
[9] = tested on: Hs-578T; assay: Cytotoxicity against human Hs578T cells assessed as cell growth at 800 nM by sulforhodamine B assay relative to control; details: read-out: Activity
[10] = tested on: COLO 205; assay: Cytotoxicity against human COLO205 cells assessed as cell growth at 80 nM by sulforhodamine B assay relative to control; details: read-out: Activity
How it was run: (§1)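 Run at NCI in the DTP 60-cell-line human tumor panel by standard procedure. Compounds were first screened at a single concentration, then tested at five tenfold-spaced concentrations. GI50 is the concentration reducing treated-cell growth to half that of untreated controls; TGI is the concentration completely halting growth.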

[11] = tested on: PC-3; assay: Cytotoxicity against human PC3 cells assessed as cell growth at 80 nM by sulforhodamine B assay relative to control; details: read-out: Activity
[12] = tested on: NCI/ADR-RES; assay: Cytotoxicity against human NCI/ADR-RES cells assessed as cell growth at 80 uM by sulforhodamine B assay relative to control; details: read-out: Activity
[13] = tested on: Malme-3M; assay: Cytotoxicity against human MALME-3M cells assessed as cell growth at 800 nM by sulforhodamine B assay relative to control; details: read-out: Activity
[14] = tested on: SK-MEL-5; assay: Cytotoxicity against human SK-MEL-5 cells by sulforhodamine B assay; details: for TGI: read-out: pTGI (converted)
How it was run: (§2)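 NCI Developmental Therapeutics Program 60-cell-line human tumor panel screen, run at NCI. A single-concentration pre-screen was followed by a five-concentration dose-response in 10-fold steps. GI50 is the concentration that reduces growth of treated cells to half that of untreated control cells. TGI is the concentration that completely halts growth.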

[15] = tested on: HCT-116; assay: Cytotoxicity against human HCT116 cells assessed as cell growth at 800 nM by sulforhodamine B assay relative to control; details: read-out: Activity
[16] = tested on: HL-60(TB); assay: Cytotoxicity against human HL-60(TB) cells assessed as cell growth at 80 uM by sulforhodamine B assay relative to control; details: read-out: Activity
[17] = tested on: MDA-MB-231; assay: Cytotoxicity against human MDA-MB-231 cells assessed as cell growth at 800 nM by sulforhodamine B assay relative to control; details: read-out: Activity
[18] = tested on: HOP-92; assay: Cytotoxicity against human HOP92 cells assessed as cell growth at 80 uM by sulforhodamine B assay relative to control; details: read-out: Activity
[19] = tested on: NCI-H460; assay: Cytotoxicity against human NCI-H460 cells by sulforhodamine B assay; how it was run: as §2
[20] = tested on: A549; assay: Cytotoxicity against human A549 cells assessed as cell growth at 80 nM by sulforhodamine B assay relative to control; details: read-out: Activity; how it was run: as §1
[21] = tested on: UACC-62; assay: Cytotoxicity against human UACC62 cells assessed as cell growth at 80 nM by sulforhodamine B assay relative to control; details: read-out: Activity
[22] = tested on: MDA-MB-231; assay: Cytotoxicity against human MDA-MB-231 cells assessed as cell growth at 80 nM by sulforhodamine B assay relative to control; details: read-out: Activity
[23] = tested on: BT-549; assay: Cytotoxicity against human BT549 cells assessed as cell growth at 8 nM by sulforhodamine B assay relative to control; details: read-out: Activity; how it was run: as §1
[24] = tested on: SNB-19; assay: Cytotoxicity against human SNB19 cells assessed as cell growth at 8 nM by sulforhodamine B assay relative to control; details: read-out: Activity
[25] = tested on: OVCAR-3; assay: Cytotoxicity against human OVCAR3 cells assessed as cell growth at 80 nM by sulforhodamine B assay relative to control; details: read-out: Activity
[26] = tested on: DU-145; assay: Cytotoxicity against human DU145 cells by sulforhodamine B assay
How it was run: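 Run by the NCI Developmental Therapeutics Program on its 60-line human tumour cell panel using the standard procedure. Compounds went through a single-concentration prescreen first, and those active by NCI criteria went on to a five-concentration growth-inhibition test. GI50 is the concentration that cuts growth of treated cells to half that of untreated control cells.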

[27] = tested on: SW-620; assay: Cytotoxicity against human SW620 cells assessed as cell growth at 80 uM by sulforhodamine B assay relative to control; details: read-out: Activity
[28] = tested on: TK-10; assay: Cytotoxicity against human TK10 cells assessed as cell growth at 800 nM by sulforhodamine B assay relative to control; details: read-out: Activity
[29] = tested on: T47D; assay: Cytotoxicity against human T47D cells assessed as cell growth at 80 nM by sulforhodamine B assay relative to control; details: read-out: Activity
[30] = tested on: SF-539; assay: Cytotoxicity against human SF539 cells assessed as cell growth at 800 nM by sulforhodamine B assay relative to control; details: read-out: Activity
[31] = tested on: SNB-19; assay: Cytotoxicity against human SNB19 cells assessed as cell growth at 8 uM by sulforhodamine B assay relative to control; details: read-out: Activity
[32] = tested on: SF-295; assay: Cytotoxicity against human SF295 cells assessed as cell growth at 8 nM by sulforhodamine B assay relative to control; details: read-out: Activity
[33] = tested on: HL-60(TB); assay: Cytotoxicity against human HL-60(TB) cells assessed as cell growth at 8 uM by sulforhodamine B assay relative to control; details: read-out: Activity
[34] = tested on: ACHN; assay: Cytotoxicity against human ACHN cells assessed as cell growth at 80 nM by sulforhodamine B assay relative to control; details: read-out: Activity; how it was run: as §1
[35] = tested on: NCI-H226; assay: Cytotoxicity against human NCI-H226 cells assessed as cell growth at 80 nM by sulforhodamine B assay relative to control; details: read-out: Activity
[36] = tested on: OVCAR-8; assay: Cytotoxicity against human OVCAR8 cells assessed as cell growth at 80 uM by sulforhodamine B assay relative to control; details: read-out: Activity
[37] = tested on: OVCAR-3; assay: Cytotoxicity against human OVCAR3 cells by sulforhodamine B assay; details: for TGI: read-out: pTGI (converted); how it was run: as §2
[38] = tested on: OVCAR-4; assay: Cytotoxicity against human OVCAR4 cells assessed as cell growth at 80 nM by sulforhodamine B assay relative to control; details: read-out: Activity
[39] = tested on: Malme-3M; assay: Cytotoxicity against human MALME-3M cells assessed as cell growth at 80 nM by sulforhodamine B assay relative to control; details: read-out: Activity
[40] = tested on: T47D; assay: Cytotoxicity against human T47D cells assessed as cell growth at 8 nM by sulforhodamine B assay relative to control; details: read-out: Activity

## C/C=C1\NC(=O)[C@H](Cc2ccccc2)NC(=O)[C@@H](C(C)C)NC(=O)[C@@H]([C@@H](C)CC)NC(=O)[C@H](NC(=O)[C@H](NC(=O)[C@H](CCCNCc2ccc(N3CCOCC3)cc2)NC(=O)[C@H]2CCCN2C(=O)[C@H](NC(=O)[C@@H](NC(=O)[C@@H](NC(=O)[C@H](NC(=O)CCCC(C)C)C(C)C)[C@@H](C)O)C(C)C)C(C)C)[C@@H](C)CC)[C@@H](C)OC(=O)[C@H](C(C)C)NC1=O
[1]
  growth at 8 µM: -24%
[2]
  growth at 80 µM: -56%
[3]
  growth at 8 µM: -71%
[4]
  growth at 8 µM: -76%
[5]
  growth at 0.008 µM: 110%
[6]
  growth at 8 µM: 40%
[7]
  growth at 0.8 µM: 93%
[8]
  growth at 8 µM: 83%
[9]
  growth at 0.8 µM: 36%
[10]
  growth at 0.08 µM: 95%
[11]
  growth at 0.08 µM: 97%
[12]
  growth at 80 µM: -58%
[13]
  growth at 0.8 µM: 117%
[14]
  GI50: 1230 nM
  LC50: 4070 nM
  TGI: 2240 nM
[15]
  growth at 0.8 µM: 104%
[16]
  growth at 80 µM: -24%
[17]
  growth at 0.8 µM: 86%
[18]
  growth at 80 µM: -62%
[19]
  GI50: 2000 nM
[19]; read-out: pLC50 (the source's name) (converted)
  CC50: > 75900 nM
[20]
  growth at 0.08 µM: 102%
[21]
  growth at 0.08 µM: 103%
[22]
  growth at 0.08 µM: 97%
[23]
  growth at 0.008 µM: 106%
[24]
  growth at 0.008 µM: 95%
[25]
  growth at 0.08 µM: 87%
[26]
  LC50: 513 nM
[26]; read-out: GI50
  GI50: 128 nM
[26]; read-out: TGI
  TGI: 257 nM
[26]; read-out: pGI50 (converted)
  GI50: 129 nM
[26]; read-out: pTGI (converted)
  TGI: 257 nM
[27]
  growth at 80 µM: -13%
[28]
  growth at 0.8 µM: 104%
[29]
  growth at 0.08 µM: 89%
[30]
  growth at 0.8 µM: 93%
[31]
  growth at 8 µM: -70%
[32]
  growth at 0.008 µM: 107%
[33]
  growth at 8 µM: -17%
[34]
  growth at 0.08 µM: 102%
[35]
  growth at 0.08 µM: 107%
[36]
  growth at 80 µM: 28%
[37]
  GI50: 617 nM
  TGI: 1860 nM
[38]
  growth at 0.08 µM: 102%
[39]
  growth at 0.08 µM: 112%
[40]
  growth at 0.008 µM: 101%

## C/C=C1\NC(=O)[C@H](Cc2ccccc2)NC(=O)[C@@H](C(C)C)NC(=O)[C@@H]([C@@H](C)CC)NC(=O)[C@H](NC(=O)[C@H](NC(=O)[C@H](CCCNCc2ccc(F)c(C)c2)NC(=O)[C@H]2CCCN2C(=O)[C@H](NC(=O)[C@@H](NC(=O)[C@@H](NC(=O)[C@H](NC(=O)CCCC(C)C)C(C)C)[C@@H](C)O)C(C)C)C(C)C)[C@@H](C)CC)[C@@H](C)OC(=O)[C@H](C(C)C)NC1=O
[1]
  growth at 8 µM: -71%
[2]
  growth at 80 µM: -9%
[3]
  growth at 8 µM: -77%
[4]
  growth at 8 µM: -78%
[5]
  growth at 0.008 µM: 112%
[6]
  growth at 8 µM: 3%
[7]
  growth at 0.8 µM: 106%
[8]
  growth at 8 µM: -5%
[9]
  growth at 0.8 µM: -5%
[10]
  growth at 0.08 µM: 90%
[11]
  growth at 0.08 µM: 104%
[12]
  growth at 80 µM: -60%
[13]
  growth at 0.8 µM: 102%
[14]
  GI50: 1150 nM
  LC50: 3980 nM
  TGI: 2140 nM
[15]
  growth at 0.8 µM: 104%
[16]
  growth at 80 µM: -37%
[17]
  growth at 0.8 µM: 91%
[18]
  growth at 80 µM: -91%
[19]
  GI50: 1510 nM
[20]
  growth at 0.08 µM: 98%
[21]
  growth at 0.08 µM: 104%
[22]
  growth at 0.08 µM: 98%
[23]
  growth at 0.008 µM: 106%
[24]
  growth at 0.008 µM: 99%
[25]
  growth at 0.08 µM: 88%
[26]
  LC50: 468 nM
[26]; read-out: GI50
  GI50: 123 nM
[26]; read-out: TGI
  TGI: 240 nM
[26]; read-out: pGI50 (converted)
  GI50: 123 nM
[26]; read-out: pTGI (converted)
  TGI: 240 nM
[27]
  growth at 80 µM: -80%
[28]
  growth at 0.8 µM: 101%
[29]
  growth at 0.08 µM: 90%
[30]
  growth at 0.8 µM: 93%
[31]
  growth at 8 µM: -84%
[32]
  growth at 0.008 µM: 99%
[33]
  growth at 8 µM: -65%
[34]
  growth at 0.08 µM: 100%
[35]
  growth at 0.08 µM: 109%
[36]
  growth at 80 µM: 48%
[37]
  GI50: 437 nM
  LC50: 3470 nM
  TGI: 1480 nM
[38]
  growth at 0.08 µM: 104%
[39]
  growth at 0.08 µM: 118%
[40]
  growth at 0.008 µM: 104%
